pIC50: −log10 of the molar value. The source made the active and inactive calls. No cut-off for these calls is given here.
Assays:
[1] = test system: PC-12; experiment: Cytotoxicity against rat PC12 cells at 0.1 to 10 uM after 24 to 72 hrs by MTT assay; type: cell-based; settings: pc-12, 10 µM
Procedure, shortened: (§1)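 Seeded at 2×10^4 cells/mL in serum-containing medium (PC12: RPMI 1640, 10% horse serum, 5% FBS; HEK293 and HT22: DMEM, 10% FBS) for 24 h, then 0.1, 1 or 10 μM compound for 24, 48 or 72 h. MTT 5 mg/mL, 4 h, 37 °C; DMSO-dissolved formazan read at 570 nm; % of untreated control; three replicates, three experiments.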

[2] = test system: PC-12; experiment: Neuroprotective activity in rat PC12 cells assessed as inhibition of serum deprivation-induced apoptosis after 24 hrs by APO Percentage apoptosis assay; type: functional, cell-based; settings: PC-12, 24 h
[3] = test system: LNCaP; experiment: Induction of human LNCAP cells growth containing endogenous […] receptor at 1 uM by MTT assay relative to estradiol; type: functional, cell-based
Procedure, shortened: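 Prostate cells at 5000/well on polylysine-coated wells in phenol red-free RPMI with 10% charcoal-stripped FBS; after 72 h, 96 h exposure; MTT at 550 nm.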

[4] = target: Estrogen receptor beta (Homo sapiens) (UniProt Q92731); experiment: Antagonist activity at ERbeta in HEK293 cells assessed as inhibition of ERE-dependent luciferase expression at 1 uM relative to ICI-182780; type: functional, cell-based; design: scale not given: the % may be the effect or the level left
Chain of Estrogen receptor beta (Homo sapiens) (Q92731 whole entry): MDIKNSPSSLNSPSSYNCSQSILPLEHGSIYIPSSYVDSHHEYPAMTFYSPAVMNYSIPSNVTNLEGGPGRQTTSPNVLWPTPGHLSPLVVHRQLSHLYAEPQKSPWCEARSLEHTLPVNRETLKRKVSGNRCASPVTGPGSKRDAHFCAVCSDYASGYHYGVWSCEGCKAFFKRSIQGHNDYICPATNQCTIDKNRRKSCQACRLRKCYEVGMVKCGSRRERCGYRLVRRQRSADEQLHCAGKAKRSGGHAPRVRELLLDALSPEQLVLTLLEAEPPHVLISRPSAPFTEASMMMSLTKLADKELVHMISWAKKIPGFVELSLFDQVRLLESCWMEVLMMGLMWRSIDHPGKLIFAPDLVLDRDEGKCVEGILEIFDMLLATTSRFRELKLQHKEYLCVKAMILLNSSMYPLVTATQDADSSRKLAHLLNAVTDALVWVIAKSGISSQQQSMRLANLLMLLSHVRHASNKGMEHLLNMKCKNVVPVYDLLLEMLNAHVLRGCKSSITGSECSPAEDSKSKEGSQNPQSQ

[5] = test system: HEK293; experiment: Cytotoxicity against HEK293 cells at 0.1 to 10 uM after 24 to 72 hrs by MTT assay; type: cell-based; settings: human, hek293, 10 µM; procedure, shortened: as §1
[6] = Cytotoxicity against mouse HT22 cells at 0.1 to 10 uM after 24 to 72 hrs by MTT assay; type: cell-based; settings: ht-22, 10 µM; procedure, shortened: as §1
[7] = Displacement of [3H]DHEA from DHEA-binding site in rat PC12 cell membranes by […] counting; design: species or system Membrane; settings: pc-12
[8] = test system: PC-12; experiment: Neuroprotective activity in rat PC12 cells assessed as inhibition of serum deprivation-induced apoptosis after 24 hrs by FACS flow cytometry; type: functional, cell-based
Procedure, shortened: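 PC12 cells (10^6/well) 24 h in serum-free medium with BSA plus 100 nM steroid; stained with 2 μg/mL annexin V-FITC (10 min, dark, HEPES/CaCl2 buffer pH 7.4) and propidium iodide, analysed by flow cytometry within 20 min, 10000 cells per treatment; at least four experiments in triplicate.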

[9] = target: T1, Estrogen receptor (Homo sapiens) (UniProt P03372); experiment: Antagonist activity at estrogen receptor in human Ishikawa cells assessed as inhibition of ERE-dependent alkaline phosphatase levels at 1 uM relative to ICI-182780; type: functional, cell-based; design: scale not given: the % may be the effect or the level left
T1 sequence (whole entry): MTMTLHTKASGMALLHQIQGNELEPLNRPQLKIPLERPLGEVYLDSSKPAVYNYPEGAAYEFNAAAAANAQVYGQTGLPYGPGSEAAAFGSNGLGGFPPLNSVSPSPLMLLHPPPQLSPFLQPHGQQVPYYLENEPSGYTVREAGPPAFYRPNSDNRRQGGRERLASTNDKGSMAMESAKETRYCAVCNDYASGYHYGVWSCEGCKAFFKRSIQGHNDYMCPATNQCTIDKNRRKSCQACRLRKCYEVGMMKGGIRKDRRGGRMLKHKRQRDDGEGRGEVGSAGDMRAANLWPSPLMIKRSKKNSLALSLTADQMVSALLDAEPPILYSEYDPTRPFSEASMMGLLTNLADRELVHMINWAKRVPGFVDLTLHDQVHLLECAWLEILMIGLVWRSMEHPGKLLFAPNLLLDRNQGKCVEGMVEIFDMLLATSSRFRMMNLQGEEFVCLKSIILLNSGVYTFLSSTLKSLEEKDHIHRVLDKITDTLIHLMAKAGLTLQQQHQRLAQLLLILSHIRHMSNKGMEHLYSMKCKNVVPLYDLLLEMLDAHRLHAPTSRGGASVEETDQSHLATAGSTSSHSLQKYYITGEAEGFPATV

[10] = target: Estrogen receptor beta (Homo sapiens) (UniProt Q92731); experiment: Agonist activity at ERbeta in HEK293 cells assessed as induction of ERE-dependent luciferase expression at 1 uM relative to estradiol; type: functional, cell-based
[11] = test system: PC-12; experiment: Neuroprotective activity against serum deprivation-induced apoptosis in rat PC12 cells assessed as increase in antiapoptotic protein Bcl2 levels at 10 nM after 12 hrs by Western blot; type: functional, cell-based
Procedure, shortened: (§2)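 PC12 cells cultured 12 h in serum-free medium (0.1% BSA, 10 nM haloperidol) with 10 nM steroid; total protein extracts Western blotted for Bcl-2 or Bcl-xL, band intensity by densitometry normalized to actin; % of control; three independent experiments.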

[12] = test system: MCF7; experiment: Induction of human MCF7 cells growth containing endogenous ERalpha receptor at 1 uM by MTT assay relative to estradiol; type: functional
Procedure, shortened: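 Breast cancer cells at 8000/well in phenol red-free MEM, 1 μg/mL insulin, 5% charcoal-stripped FBS; after 72 h, 96 h exposure; MTT formazan at 550 nm.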

[13] = test system: PC-12; experiment: Neuroprotective activity against serum deprivation-induced apoptosis in rat PC12 cells assessed as increase in antiapoptotic protein Bcl-XL levels at 10 nM after 12 hrs by Western blot; type: functional, cell-based; procedure, shortened: as §2
[14] = target: T1, Estrogen receptor (Homo sapiens); experiment: Antagonist activity at ERalpha in human MCF7:D5L cells assessed as inhibition of ERE-dependent luciferase expression at 1 uM relative to ICI-182780; type: functional, cell-based
[15] = target: T1, Estrogen receptor (Homo sapiens); experiment: Agonist activity at ERalpha in human MCF7:D5L cells assessed as induction of ERE-dependent luciferase expression at 1 uM relative to estradiol; type: functional, cell-based
[16] = target: T1, Estrogen receptor (Homo sapiens); experiment: Agonist activity at estrogen receptor in human Ishikawa cells assessed as induction of ERE-dependent alkaline phosphatase level at 1 uM relative to estradiol; type: functional, cell-based
[17] = test system: Ishikawa; experiment: Induction of human Ishikawa cells growth containing endogenous ERalpha receptor at 1 uM by MTT assay relative to estradiol; type: functional, cell-based
Procedure, shortened: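 Endometrial cells at 8000/well in phenol red-free MEM, 1 μg/mL insulin, 5% charcoal-stripped FBS; compound added 24 h after plating, 96 h exposure; MTT at 550 nm.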

[18] = test system: PC-12; experiment: Induction of tyrosine hydroxylase mRNA expression in rat PC12 cells at 10 nM after 6 hrs mins by RT-PCR; type: functional, cell-based
Procedure, shortened: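 PC12 cells incubated 6 h with 10 nM steroid; TH mRNA measured by RT-PCR, 33 cycles, 368 bp product on 2% agarose gel, normalized to GAPDH mRNA.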

[19] = test system: PC-12; experiment: Induction of dopamine release in rat PC12 cells at 10 nM after 10 mins by radioimmunoassay relative to control; type: functional
Procedure, shortened: (§3)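 PC12 cells at 10^6/well on poly(L-lysine) exposed to 10 nM steroid in serum-free medium for 5–30 min or 3–48 h; 1 mL supernatant acidified with 0.1 M HCl; dopamine measured by 125I radioimmunoassay after COMT conversion to 3-methoxytyramine and acylation. Expressed as % of untreated cells; four independent experiments.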

[20] = test system: PC-12; experiment: Induction of dopamine release in rat PC12 cells at 10 nM after 24 hrs mins by radioimmunoassay; type: functional, cell-based; procedure, shortened: as §3
[21] = test system: PC-12; experiment: Neuroprotective activity in rat PC12 cells assessed as inhibition of serum deprivation-induced apoptosis at 100 nM after 24 hrs by APO Percentage apoptosis assay; type: functional, cell-based
Procedure, shortened: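 PC12 cells cultured 24 h in serum-free medium with BSA and 10 nM haloperidol plus 100 nM steroid. Apoptotic cells stained with APOPercentage dye, dye released and read at 550 nm (reference 620 nm); expressed relative to serum-free control; at least four experiments in triplicate.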

In the case of `C[C@]12CC[C@H](O)CC1=CC[C@@H]1[C@@H]2CC[C@@]2(C)[C@H]1CC[C@]21O[C@H]1CO`, the Activity [1] was “Non-toxic”, the pIC50 [2] was 7.00 and the Activity [3] was “inactive”. For the same compound, the Activity [4] was “inactive”, the Activity [5] was “Non-toxic” and the Activity [6] was “Non-toxic”. The pIC50 [7] was 9.96, the Activity [8] was “Active” and the Activity [9] was “inactive”. The Activity [10] was “inactive”, the Activity [11] was “Active” and the Activity [12] was “inactive”. The Activity [13] was “Active”, the Activity [14] was “inactive” and the Activity [15] was “inactive”. The Activity [16] was “inactive” and the Activity [17] was “inactive”.
For `C[C@]12CC[C@H](O)CC1=CC[C@@H]1[C@@H]2CC[C@@]2(C)[C@H]1CC[C@@]21CO1`, the Activity [1] was “Non-toxic”, the pIC50 [2] was 9.72 and the Activity [3] was “inactive”. For the same compound, the Activity [4] was “inactive”, the Activity [5] was “Non-toxic” and the Activity [18] was “Active”. The Activity [6] was “Non-toxic”, the pIC50 [7] was 10.40 and the Activity [8] was “Active”. The Activity [9] was “inactive”, the Activity [10] was “inactive” and the Activity [11] was “Active”. The “fold change (FC)” value [19] was 2, the Activity [12] was 33% and the Activity [13] was “Active”. For the same compound, the Activity [14] was “inactive”, the Activity [20] was “Active” and the Activity [15] was 29%. For the same compound, the Activity [16] was 22% and the Activity [17] was “inactive”.
In the case of `C[C@]12CC[C@H](O)CC1=CC[C@@H]1[C@@H]2CC[C@@]2(C)[C@H]1CC[C@]21O[C@@H]1CO`, the Activity [1] was “Non-toxic”, the pIC50 [2] was 8.19 and the Activity [3] was “inactive”. For the same compound, the Activity [4] was 31%, the Activity [5] was “Non-toxic” and the Activity [18] was “Active”. For the same compound, the Activity [6] was “Non-toxic”, the pIC50 [7] was 7.73 and the Activity [8] was “Active”. The Activity [9] was 24%, the Activity [10] was “inactive” and the Activity [11] was “Active”. The “fold change (FC)” value [19] was 2, the Activity [12] was “inactive” and the Activity [13] was “Active”. For the same compound, the Activity [14] was “inactive”, the Activity [20] was “Active” and the Activity [15] was “inactive”. For the same compound, the Activity [16] was “inactive” and the Activity [17] was “inactive”.
With `C[C@]12CC[C@H](O)CC1=CC[C@@H]1[C@@H]2CC[C@]2(C)C(=O)CC[C@@H]12` [PRASTERONE] the pIC50 [2] was 9.54 and the pIC50 [7] was 8.78.
For `C[C@]1(O)CC[C@@]2(C)C(=CC[C@@H]3[C@@H]2CC[C@]2(C)C(=O)CC[C@@H]32)C1`, the inhibition [21] was “inactive”.
In the case of `COC[C@]1(O)CC[C@@]2(C)C(=CC[C@@H]3[C@@H]2CC[C@]2(C)C(=O)CC[C@@H]32)C1`, the inhibition [21] was “inactive”.
In the case of `C[C@]12CC[C@@](O)(CC#N)CC1=CC[C@@H]1[C@@H]2CC[C@]2(C)C(=O)CC[C@@H]12`, the inhibition [21] was “inactive”.
In the case of `CO[C@H]1CC[C@H]2[C@@H]3CC=C4C[C@@H](O)CC[C@]4(C)[C@H]3CC[C@]12C`, the inhibition [21] was “inactive”.
In the case of `CCCC[C@@]1(O)CC[C@@]2(C)C(=CC[C@@H]3[C@@H]2CC[C@]2(C)C(=O)CC[C@@H]32)C1`, the inhibition [21] was “inactive”.
In the case of `C[C@@]1(O)CC[C@@]2(C)C(=CC[C@@H]3[C@@H]2CC[C@]2(C)C(=O)CC[C@@H]32)C1`, the inhibition [21] was “inactive”.
With `C[C@]12CC[C@@](O)(CN=[N+]=[N-])CC1=CC[C@@H]1[C@@H]2CC[C@]2(C)C(=O)CC[C@@H]12` the inhibition [21] was “inactive”.

Reference: ChEMBL document CHEMBL1154375, “Novel dehydroepiandrosterone derivatives with antiapoptotic, neuroprotective activity” (J Med Chem, 2009)
